# Screening data as filed in PubChem.
# FN deposition inh = fibronectin deposition inhibition; AH1F fibroblasts, Alexa488-fibronectin deposition fluorescence, overnight; inhibition, % at 12.6 µM; actives 0.086% (n = 350,000); AID 743247;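 active = mean inhibition across replicates of 30% or more, regardless of how many single replicates reach that level; inconclusive = mean under 30% yet at least half of replicates reach 30%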;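 note: positive control wells lacked labelled fibronectin entirely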
#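 Assay system: AH1F fibroblasts / Quantity: 10000 cells per well / Medium: DMEM plus 2% serum, read in PBS / Reagent: labelled fibronectin 24 nM / Dosing: single dose, pinned / Times: 1 h cell attachment, overnight exposure to compound and label / Signal: fluorescence, ex 485 nm, em 525 nm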
# EWS-Fli block = EWS/Fli transcriptional activity inhibition; inhibition, % at 12.6 µM; actives 0.67% (n = 350,000); A673 NR0B1-luciferase reporter, viability-normalised; AID 651661;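 active = mean inhibition of at least 50% after viability correction, with every replicate also passing that limit; inconclusive = mean reaches 50% but only one of two replicates passes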;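 note: firefly luciferase signal divided by Alamar Blue viability fluorescence both relative to DMSO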
# PAX8 inh HTS = PAX8 transcriptional activity inhibition | inhibition, % at 12.6 µM | AID 652154 | actives 1.2% (n = 360,000) | RMG-I TPO-luciferase reporter, SteadyGlo, 24 h;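 active = mean replicate inhibition at least 60% with every replicate also reaching 60%; inconclusive = only one of the two criteria is met; inactive = mean below 60% and not all replicates reaching 60%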;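 note: luciferase light reporting Pax8 driven TPO promoter activity; plate controls were median of neutral control wells for no effect and mitoxantrone controls for full effect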
# FGF22 binding = FGF22 (human) thermal shift binding; Q9HCT0; actives 1.5% (n = 340,000); activity (Tm shift, normalised), % at 9.99 µM; recombinant FGF22 thermal shift, SYPRO orange fluorescence; percent of sucrose octasulfate shift, DMSO zero; AID 651658;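 active = mean Tm shift, scaled 0 neutral to 100 positive control, at about 1.3% or above, every replicate too, limit read from the data; inconclusive = no clear call, values can overlap the other calls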
# Target sequence (Q9HCT0 whole entry, looked up): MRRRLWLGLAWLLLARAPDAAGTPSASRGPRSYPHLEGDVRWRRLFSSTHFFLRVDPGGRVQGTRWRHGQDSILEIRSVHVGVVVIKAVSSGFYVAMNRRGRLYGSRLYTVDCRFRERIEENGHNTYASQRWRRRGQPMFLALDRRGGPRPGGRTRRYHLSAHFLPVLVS
# Env fusion inh = inhibitors of HIV Env-mediated cell fusion; HeLa-JRFL Env/CEM21 cell fusion, luciferase; inhibition, % at 12.3 µM; actives 1.1% (n = 360,000); AID 651610;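 active = mean replicate inhibition score of at least 50 and every replicate individually at or above 50; inconclusive = only one of the two criteria met; inactive = mean below 50 and not all replicates reaching 50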;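 note: 0% = plate neutral controls and 100% = maraviroc near 300 nM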
# PGC1a acetyl inh = PGC1a acetylation modulation, inhibitor mode; U2OS PGC1a acetylation, AlphaScreen anti-acetyl-lysine; with virally co-expressed GCN5 acetyltransferase; inhibition, % at 15.6 µM; actives 0.17% (n = 350,000); AID 651687;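 active = every replicate shows inhibition of at least 40%; inconclusive = mean inhibition at least 40% but some replicate below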;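 note: 0% = neutral control wells and 100% = positive control wells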
# DNA binder FP = small molecule DNA binding by fluorescence polarization | actives 2% (n = 640) | AC35, µM (top dose mostly 68 µM), for inactives: at the top dose activity change, negative = DNA binding | AID 720586 | shares compounds with EWS-Fli block | salmon sperm DNA acridine orange fluorescence polarization;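 active = fitted curve reaches a 35% signal fall AC35 below twice the sample's top valid tested dose, actives reach about 48 µM in these data; inactive = the rest, including activity in the rising direction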;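 note: lower polarization ratio signals compound binding to DNA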
# * = called active by the depositor; u = inconclusive; x = not tested or not shown; [ ] = another dose, or the depositor's remark. In the library only some 3.1% were active in any assay of this set; here they are far more common.
SMILES,FN deposition inh,EWS-Fli block,PAX8 inh HTS,FGF22 binding,Env fusion inh,PGC1a acetyl inh,DNA binder FP
C[C@H]1CN([C@@H](C)CO)C(=O)c2cc(-c3ccc(F)cc3)cnc2O[C@H]1CN(C)C(=O)Nc1ccccc1F,-1.2,-10.2,x,-0.1,0.0[16.7 µM],-5.8,x
O=C(O)c1ccc(N/N=C/c2c[nH]c3ccccc23)cc1,-0.5,68.8*,45.1,0.1,58.7*,2.6,-3.6%
C[C@H](CO)N1C[C@H](C)[C@@H](CN(C)C)Oc2ccc(NC(=O)CCN3CCOCC3)cc2C1=O,x,-7.6,3.6,-0.2,x,6.8,x
COc1ccc(C(=O)NC(C(=O)NCCc2ccc3c(c2)OCCO3)C(C)C)cc1 (stereo unspecified),x,-3.1,1.7,0.1,-7.3,x,x
C[C@@H]1CCCCO[C@@H](CN(C)Cc2ccncc2)[C@@H](C)CN([C@H](C)CO)C(=O)c2cc(N(C)C)ccc2O1,x,-6.4,-9.0,x,3.7[16.7 µM],-1.8,x
O=S(=O)(NCC[C@@H]1CC[C@H](NS(=O)(=O)c2cccc(Cl)c2)[C@@H](CO)O1)c1cccc(F)c1,-6.6,8.9,27.9,0.0,-15.2[16.7 µM],-3.3,x
CCCCN=C(NNc1ccc(Br)cc1)C(=O)OCC,x,78.8*,-1.5,0.5,-6.5,x,-8.7%
COc1ccc(/C=C2\SC(=O)N(CCCC(=O)Nc3ccc(C(=O)O)cc3)C2=O)cc1,-3.0,82.3*,56.7,0.3,88.8*,20.6,5.8%
CC(=O)c1ccc(N=Nc2ccc(C)cc2)cc1,x,51.6*,-81.3,0.5,-66.2,3.4,-14.5%
CC(C)CN(C(=O)CN1CCOCC1)c1c(N)n(CC(C)C)c(=O)[nH]c1=O,-6.4,61.0*,9.0,0.2,-4.7,12.2,-11.7%
CN(C)C(=O)c1ccc(-c2ccc([C@@H]3[C@@H](C#N)N(C(=O)C4CC4)[C@H]3CO)cc2)cc1,8.7,1.6,-11.0,0.0,-7.2[16.7 µM],-41.3,x
O=C(O)c1cccc(N/N=C/c2ccc(OC(F)(F)F)cc2)c1,1.3,73.7*,20.1,-0.5,39.0,-6.6,-7.7%
C[C@@H]1CN([C@H](C)CO)C(=O)CCCn2cc(nn2)CO[C@@H]1CN(C)C(=O)C1CC1,-1.8,-8.9,-2.6,x,x,3.4,x
COc1ccc(/C=N/Nc2nonc2N)cc1,6.0,x,x,x,10.3,x,x
O=C(O)c1ccc(N/N=C/c2ccc(OC(=O)c3cccc(Cl)c3)cc2)cc1,8.1,64.1*,86.1*,-0.1,36.3,1.1,4.5%
C[C@@H]1CN([C@@H](C)CO)C(=O)c2cc(NC(=O)c3ccccc3)ccc2O[C@@H](C)CCCCO[C@H]1CN(C)C(=O)Nc1cccc2ccccc12,6.4,71.0*,0.6,-0.2,59.8*[16.7 µM],-6.5,4.9%
COc1ccc(/C=C2\SC(=S)N(CCCC(=O)NNC(=O)c3ccccc3O)C2=O)cc1,-14.1,76.6*,65.9*,0.2,58.6*,-10.7,3.1%
Cc1ccc(S(=O)(=O)Nc2ccc3c(c2)C(=O)N([C@@H](C)CO)C[C@@H](C)[C@H](CN(C)Cc2ccc(C(F)(F)F)cc2)OCCCC[C@H](C)O3)cc1,6.8,68.6*,106.2*,-0.6,-6.0[16.7 µM],27.2,-21.3%
COc1ccccc1NC(=O)N1[C@@H]2CNC[C@H]1[C@@H]2c1ccc(-c2ccc(C#N)cc2)cc1,-10.6,54.0*,-4.9,x,x,0.6,-15.9%
O=[N+]([O-])c1cccc(NC(=S)NCc2ccncc2)c1,-19.2,-12.1,6.9,-0.4,38.3,7.6,x
CO[C@@H](CN(C)S(=O)(=O)c1cn(C)cn1)[C@H](C)CN(C(=O)Nc1ccc(F)cc1)[C@@H](C)CO,-1.9,-8.0,x,0.0,x,5.8,x
O=C(c1cccc(F)c1)N1CC[C@@H]2[C@H](CO)Nc3ccc(C#Cc4ccc(F)cc4)cc3[C@@H]21,0.4,-0.1,11.0,-0.3,x,-10.5,x
COc1ccc(NC(=O)N(C)C[C@@H]2Oc3ccc(NC(=O)Nc4c(C)noc4C)cc3CC(=O)N([C@@H](C)CO)C[C@H]2C)cc1,-7.3,-3.4,-15.6,0.2,12.0[16.7 µM],3.7,x
Cc1ccccc1-c1ccc([C@H]2[C@H]3CN(C(=O)NC4CCCC4)CCCCN3[C@H]2CO)cc1,x,-2.7,24.6,-0.1,x,1.1,x
CC(=O)Oc1ccc(-c2ccc(C(=O)Nc3cccc(S(=O)(=O)N4CCOCC4)c3)cc2)cc1,3.8,59.2*,40.9,0.0,9.9,-31.8,-7.2%
SMILES,FN deposition inh,EWS-Fli block,PAX8 inh HTS,FGF22 binding,Env fusion inh,PGC1a acetyl inh,DNA binder FP
CC(C)NC(=O)N1[C@H](CN(C)C(=O)c2ccccc2)[C@@H](c2ccccc2)[C@@H]1CO,-6.4,10.1,-15.0,-0.9,x,0.8,x
O=C(C[C@H]1CC[C@@H]2[C@H](COC[C@@H](O)CN2CC2CCCCC2)O1)NCc1ccc(Cl)cc1,-12.0,-9.0,-6.7,-0.2,x,-4.7,x
Cc1ccc(S(=O)(=O)N(C)C[C@H]2Oc3ccc(NS(=O)(=O)c4ccc(F)cc4)cc3C(=O)N([C@H](C)CO)C[C@@H]2C)cc1,x,1.5,-30.7,0.1,-20.1[16.7 µM],5.7,x
COc1ccc(/C=C2/SC(=S)N(CCCC(=O)Nc3ccccc3C(=O)O)C2=O)cc1,9.0,63.9*,37.6,x,28.2,x,-0.3%
C[C@@H]1CN([C@H](C)CO)S(=O)(=O)c2ccc(C#Cc3ccncc3)cc2O[C@@H]1CN(C)C(=O)C1CCCCC1,x,-1.2,45.6,0.7,8.1[16.7 µM],23.4,x
COc1ccc(N(C)S(=O)(=O)c2cccc(C(=O)Nc3ccc(OC)nc3)c2)cc1,-6.6,-2.4,-3.8,-0.1,9.2,x,x
CCOC(=O)Cc1csc(NC(=S)NC(=O)c2ccc(C)cc2)n1,3.8,81.7*,43.7,0.1,u,x,-0.5%
CC(=O)c1ccc(N(C(=O)Cn2nnc3ccccc32)C(C(=O)NCc2ccccc2)c2ccccn2)cc1 (stereo unspecified),x,62.2*,-19.7,0.3,-6.5,3.6,-5.6%
O=C(CC(=O)c1ccccn1)c1ccccc1,-13.6,-15.9,-128.9,0.0,-51.3,x,x
O=C(O)c1cccc(N/N=C/c2cccs2)c1,0.9,85.0*,99.6*,0.3,54.1,x,-1.0%
O=C(O)c1ccc(N/N=C/c2ccc3nccnc3c2)cc1,-5.3,84.4*,119.5*,0.0,74.9*,20.9,-4.1%
C[C@@H]1CCCCO[C@H](CN(C)Cc2ccc(C(=O)Nc3ccccc3N)cc2)[C@@H](C)CN([C@H](C)CO)C(=O)c2cc(NS(=O)(=O)c3ccc(F)cc3)ccc2O1,-25.2,60.5*,51.6,0.1,4.7[16.7 µM],-7.2,-10.0%
CC(C)CC#Cc1ccc([C@@H]2[C@@H](CO)N3CCCCN(S(=O)(=O)c4ccc(F)cc4)C[C@H]23)cc1,x,81.9*,91.4*,-0.7,x,-12.7,-10.6%
COc1ccccc1-c1cnc2c(c1)C(=O)N([C@@H](C)CO)C[C@@H](C)[C@H](CN(C)Cc1ccncc1)O2,0.2,-8.2,x,-0.2,-17.2[16.7 µM],-7.0,x
